Calls of active or inactive are those of the source. No cut-off for these calls is given here.
Experiments:
Mus musculus [1] = assay: Antiosteoporotic activity in C57BL6/J mouse model of OVX-induced bone loss assessed as trabecular separation level in femoral metaphysis at 20 mg/kg, ip QD for 4 weeks by histomorphometry (319.80 +/- 106.52 um); format: functional
How it was run: (§1)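 OVX mice, 12 weeks old, ip 20 mg/kg q.d. or b.i.d. for 4 weeks in CMC/Tween 80 vehicle. Distal right femur taken day 28. Static trabecular parameters measured on one 4-µm Masson-Goldner trichrome section, ROI 0.75 mm². n=10 per group, 9 in OVX+vehicle.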

[2] = Toxicity in C57BL6/J mouse model of OVX-induced bone loss assessed as effect on bone formation by measuring bone formation rate per trabecular bone surface level in femoral metaphysis at 20 mg/kg, ip QD for 4 weeks by histomorphometry ([…]); format: organism-based; details: in vivo, 672 h
Mus musculus [3] = assay: Antiosteoporotic activity in C57BL6/J mouse model of OVX-induced bone loss assessed as trabecular number level in femoral metaphysis at 20 mg/kg, ip BID for 4 weeks by histomorphometry (2.99 +/- 0.80 /mm); format: functional; how it was run: as §1
[4] = Toxicity in C57BL6/J mouse model of OVX-induced bone loss assessed as effect on bone formation by measuring mineralizing surface per trabecular bone surface level in femoral metaphysis at 20 mg/kg, ip QD for 4 weeks by histomorphometry (27.90 +/ 8.22 %); format: organism-based; details: in vivo, 672 h
Mus musculus [5] = assay: Antiosteoporotic activity in C57BL6/J mouse model of OVX-induced bone loss assessed as serum CTX-1 level […] at 20 mg/kg, ip BID for 4 weeks (165.38 +/- 54.93 %); format: functional
Mus musculus [6] = assay: Antiosteoporotic activity in C57BL6/J mouse model of OVX-induced bone loss assessed as trabecular number level in femoral metaphysis at 20 mg/kg, ip QD for 4 weeks by histomorphometry (2.99 +/- 0.80 /mm); format: functional; how it was run: as §1
Mus musculus [7] = assay: Antiosteoporotic activity in C57BL6/J mouse model of OVX-induced bone loss assessed as serum CTX-1 level […] at 20 mg/kg, ip QD for 4 weeks (165.38 +/- 54.93 %); format: functional
[8] = Toxicity in C57BL6/J mouse model of OVX-induced bone loss assessed as effect on bone formation by measuring number of osteoblasts per bone surface level in femoral metaphysis at 20 mg/kg, ip BID for 4 weeks by histomorphometry (4.55 +/ 2.53 /mm); format: organism-based; details: in vivo, 672 h; how it was run: as §1
[9] = test system: Osteoclast (Homo sapiens); assay: Toxicity in human peripheral blood cell-derived osteoclasts assessed as reduction in osteoclasts number up to 20 uM incubated for 48 hrs by TRAP-staining based assay
[10] = Toxicity in C57BL6/J mouse model of OVX-induced bone loss assessed as effect on bone formation by measuring mineralizing mineral apposition rate level in femoral metaphysis at 20 mg/kg, ip QD for 4 weeks by histomorphometry (1.62 +/ 0.21 um/d (lcm)); format: organism-based; details: in vivo, 672 h
Mus musculus [11] = assay: Antiosteoporotic activity in C57BL6/J mouse model of OVX-induced bone loss assessed as trabecular bone volume per tissue volume level in tibial metaphysis at 20 mg/kg, ip QD for 4 weeks by microCT analysis (17.49 +/- 2.91 %); format: functional
[12] = Toxicity in C57BL6/J mouse model of OVX-induced bone loss assessed as effect on osteoclast numbers per bone perimeter at 20 mg/kg, IP BID for 4 weeks; format: organism-based; details: in vivo, 672 h; how it was run: as §1
[13] = molecular target: Triple functional domain protein (Homo sapiens) (UniProt O75962); assay: Inhibition of C-terminal 6-histidine tagged human TRIOGEF1 (R1232 to T1550 residues) expressed in Escherichia coli assessed as reduction in nucleotide exchange efficiency at 20 to 60 uM by N-methylanthraniloyl-GDP fluorescence based nucleotide exchange assay; details: dose microM 20-60
How it was run: (§2)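 Mant-GDP-loaded His-tagged human RAC1 at 2.0 µM with 100 nM DOCK5 (residues 1212-1642) or TRIOGEF1 (R1232-T1550), both E. coli-expressed. Buffer: 50 mM Tris pH 8, 300 mM NaCl, 2 mM MgCl2, 1 mM DTT, 1% DMSO, 25 °C. Reaction started with 100 µM GTP. Fluorescence decay read at ex 360/em 440 nm, kobs by single-exponential fit, compound at 0, 20 or 60 µM, duplicates, as % of activity.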

[14] = molecular target: Dedicator of cytokinesis protein 5 (Homo sapiens, UniProt Q9H7D0); assay: Inhibition of C-terminal 6-histidine tagged human DOCK5 (1212 to 1642 residues) expressed in Escherichia coli assessed as reduction in nucleotide exchange efficiency at 20 to 60 uM by N-methylanthraniloyl-GDP fluorescence based nucleotide exchange assay; details: dose microM 20-60; how it was run: as §2
Mus musculus [15] = assay: Antiosteoporotic activity in C57BL6/J mouse model of OVX-induced bone loss assessed as trabecular pattern factor level in tibial metaphysis at 20 mg/kg, ip BID for 4 weeks by microCT analysis (17.17 +/- 3.41 […]); format: functional
[16] = test system: Osteoclast (Homo sapiens); assay: Inhibition of resorption activity of human peripheral blood cell-derived osteoclasts at 1-20 uM incubated for 48 hrs by Kossa-staining based assay; details: dose microM 1-20, time 48.0 hrs
Mus musculus [17] = assay: Antiosteoporotic activity in C57BL6/J mouse model of OVX-induced bone loss assessed as trabecular bone volume per tissue volume level in femoral metaphysis at 20 mg/kg, ip QD for 4 weeks by histomorphometry (11.67 +/- 2.37%); format: functional; how it was run: as §1

Sequence of Dedicator of cytokinesis protein 5 (Q9H7D0 whole entry, the tested form may be a part): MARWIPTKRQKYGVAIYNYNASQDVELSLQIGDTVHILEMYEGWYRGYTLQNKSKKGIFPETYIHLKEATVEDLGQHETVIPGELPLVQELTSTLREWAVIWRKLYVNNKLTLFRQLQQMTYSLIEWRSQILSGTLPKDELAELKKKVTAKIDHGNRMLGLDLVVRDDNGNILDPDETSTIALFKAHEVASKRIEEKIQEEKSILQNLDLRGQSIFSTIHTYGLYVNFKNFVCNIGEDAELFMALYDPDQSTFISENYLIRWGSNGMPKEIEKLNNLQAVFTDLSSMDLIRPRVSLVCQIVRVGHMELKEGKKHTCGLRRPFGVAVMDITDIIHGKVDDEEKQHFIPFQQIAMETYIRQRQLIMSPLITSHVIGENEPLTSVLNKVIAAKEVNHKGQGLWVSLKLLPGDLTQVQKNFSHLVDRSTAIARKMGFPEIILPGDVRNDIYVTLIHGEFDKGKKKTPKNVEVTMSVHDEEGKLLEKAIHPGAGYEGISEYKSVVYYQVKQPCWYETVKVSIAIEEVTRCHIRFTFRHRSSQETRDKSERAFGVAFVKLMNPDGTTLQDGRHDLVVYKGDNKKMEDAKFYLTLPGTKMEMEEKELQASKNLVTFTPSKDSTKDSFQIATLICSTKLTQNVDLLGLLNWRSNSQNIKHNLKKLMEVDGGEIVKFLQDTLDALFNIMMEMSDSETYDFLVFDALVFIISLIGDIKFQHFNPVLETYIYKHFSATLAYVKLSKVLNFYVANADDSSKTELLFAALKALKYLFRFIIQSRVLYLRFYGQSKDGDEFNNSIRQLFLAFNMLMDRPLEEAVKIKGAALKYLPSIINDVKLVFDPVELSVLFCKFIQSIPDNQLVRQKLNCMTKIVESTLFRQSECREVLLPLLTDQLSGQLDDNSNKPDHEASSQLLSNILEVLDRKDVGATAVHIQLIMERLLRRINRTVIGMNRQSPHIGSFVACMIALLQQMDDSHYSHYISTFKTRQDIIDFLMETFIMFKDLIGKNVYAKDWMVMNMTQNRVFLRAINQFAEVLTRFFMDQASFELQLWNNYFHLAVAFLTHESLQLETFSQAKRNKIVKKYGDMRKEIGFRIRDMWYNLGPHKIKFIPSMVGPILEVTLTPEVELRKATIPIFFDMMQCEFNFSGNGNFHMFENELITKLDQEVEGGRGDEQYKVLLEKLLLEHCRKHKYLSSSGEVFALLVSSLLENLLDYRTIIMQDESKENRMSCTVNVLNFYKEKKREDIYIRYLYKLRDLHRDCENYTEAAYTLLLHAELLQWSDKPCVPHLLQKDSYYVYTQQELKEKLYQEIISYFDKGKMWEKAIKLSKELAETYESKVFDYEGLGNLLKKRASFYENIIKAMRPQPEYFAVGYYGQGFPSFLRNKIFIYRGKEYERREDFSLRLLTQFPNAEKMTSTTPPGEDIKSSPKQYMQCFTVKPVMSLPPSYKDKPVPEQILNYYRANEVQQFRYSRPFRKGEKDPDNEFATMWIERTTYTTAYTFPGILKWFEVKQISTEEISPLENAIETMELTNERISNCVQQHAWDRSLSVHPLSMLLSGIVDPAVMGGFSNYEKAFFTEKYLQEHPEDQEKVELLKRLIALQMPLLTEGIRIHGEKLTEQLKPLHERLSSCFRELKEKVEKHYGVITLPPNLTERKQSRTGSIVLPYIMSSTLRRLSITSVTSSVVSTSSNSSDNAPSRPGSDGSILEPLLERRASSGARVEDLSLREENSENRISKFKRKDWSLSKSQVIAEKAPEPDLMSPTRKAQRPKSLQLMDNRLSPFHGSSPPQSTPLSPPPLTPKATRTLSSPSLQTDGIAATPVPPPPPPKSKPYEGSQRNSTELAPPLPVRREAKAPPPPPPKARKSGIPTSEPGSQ

inhibition [13]: inactive | inhibition [14]: 45%
SMILES: O=S1(=O)N(c2ccccc2)C[C@H](O)[C@]12CCN(Cc1ccc(Cl)cc1)C2 (racemic)
Activity (Mus musculus [1]): 318.42 um | Activity [2]: 184.98 um3/um2/yr | Activity (Mus musculus [3]): 3.51 /millimeter | Activity [4]: 27.7% | Activity (Mus musculus [5]): 112.71% | Activity (Mus musculus [6]): 2.83 /millimeter | Activity (Mus musculus [7]): 153.3% | Activity [8]: 3.63 /millimeter | Activity [9]: Non-Toxic | Activity [10]: 1.82 micrometer/day | Activity (Mus musculus [11]): 19.48% | Activity [12]: Non-Toxic | Activity (Mus musculus [15]): 6.51 1/mm | inhibition [16]: Active | Activity (Mus musculus [17]): 12.02%

Source: ChEMBL document CHEMBL4699636, “Novel 2,7-Diazaspiro[4,4]nonane Derivatives to Inhibit Mouse and Human Osteoclast Activities and Prevent Bone Loss in Ovariectomized Mice without Affecting Bone Formation” (J Med Chem, 2020)
